Assay results from ChEMBL document CHEMBL1122515, “Structure-activity relationship of the ficin hydrolysis of phenyl hippurates. Comparison with papain, actinidin, and bromelain” (J Med Chem, 1984).

Columns and labels:
[1] = Michaelis constant (Km), determined by Ficin hydrolysis at pH 6, 25 degrees Centigrade; assay type: ADME; settings: buffer
Summary of the method: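 Ficin stock suspension diluted in 0.03 M NaCl-0.01 M EDTA buffer pH 6, activated ~2 h by saturation with 4-thiocresol, then diluted again in the same buffer. Ester hydrolysis followed spectrophotometrically at 25 °C, pH 6, in 3.3% acetonitrile-buffer. Initial rates taken at ≥8 substrate concentrations per ester. Km from least-squares fit of a Lineweaver-Burk plot.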

[2] = The compound was tested and spectral absorbance change (Δε) was evaluated
[3] = The compound was tested for optimum wavelength (λmax)
[4] = The compound was tested and optimum wavelength (λmax) was evaluated

Log 1/Km [1]	Structure (SMILES)	further results
4.15	N#Cc1cccc(OC(=O)CNC(=O)c2ccccc2)c1	
5.14	CC(C)(C)c1cccc(OC(=O)CNC(=O)c2ccccc2)c1	
4.13	O=C(CNC(=O)c1ccccc1)Oc1ccc(Br)cc1	Δε [2]: 1090 M⁻¹ cm⁻¹; λmax [3]: 280 nm
3.99	NC(=O)c1cccc(OC(=O)CNC(=O)c2ccccc2)c1	
4.3	CC(=O)c1ccc(OC(=O)CNC(=O)c2ccccc2)cc1	
4.75	O=C(CNC(=O)c1ccccc1)Oc1cccc(Br)c1	
4.09	COc1cccc(OC(=O)CNC(=O)c2ccccc2)c1	Δε [2]: 886 M⁻¹ cm⁻¹; λmax [4]: 280 nm
3.91	O=C(CNC(=O)c1ccccc1)Oc1ccc(Cl)cc1	
3.72	Nc1cccc(OC(=O)CNC(=O)c2ccccc2)c1	
4.33	CC(C)c1ccc(OC(=O)CNC(=O)c2ccccc2)cc1	Δε [2]: 1300 M⁻¹ cm⁻¹; λmax [4]: 275 nm
4.5	O=C(CNC(=O)c1ccccc1)Oc1ccc([N+](=O)[O-])cc1	
4.43	O=C(CNC(=O)c1ccccc1)Oc1cccc(Cl)c1	
4.64	O=C(CNC(=O)c1ccccc1)Oc1cccc(I)c1	
4.54	Cc1cc(C)cc(OC(=O)CNC(=O)c2ccccc2)c1	
4.17	Cc1cccc(OC(=O)CNC(=O)c2ccccc2)c1	
3.9	O=C(CNC(=O)c1ccccc1)Oc1ccccc1	
3.74	CC(=O)Nc1cccc(OC(=O)CNC(=O)c2ccccc2)c1	
4.85	O=C(CNC(=O)c1ccccc1)Oc1cccc(C(F)(F)F)c1	
4.27	N#Cc1ccc(OC(=O)CNC(=O)c2ccccc2)cc1	
4.17	NC(=O)c1ccc(OC(=O)CNC(=O)c2ccccc2)cc1	
4.52	COc1cc(OC)cc(OC(=O)CNC(=O)c2ccccc2)c1	
3.53	O=C(CNC(=O)c1ccccc1)Oc1ccc(F)cc1	
4.36	O=C(CNC(=O)c1ccccc1)Oc1cccc([N+](=O)[O-])c1	
4.79	CCc1cc(C)cc(OC(=O)CNC(=O)c2ccccc2)c1	
3.82	COc1ccc(OC(=O)CNC(=O)c2ccccc2)cc1	
4.69	O=C(CNC(=O)c1ccccc1)Oc1cc([N+](=O)[O-])cc([N+](=O)[O-])c1	
4.11	CC(=O)c1cccc(OC(=O)CNC(=O)c2ccccc2)c1	Δε [2]: 1860 M⁻¹ cm⁻¹; λmax [4]: 310 nm
3.81	O=C(CNC(=O)c1ccccc1)Oc1cccc(F)c1	
4.98	O=C(CNC(=O)c1ccccc1)Oc1cc(Cl)cc(Cl)c1	
3.82	Cc1ccc(OC(=O)CNC(=O)c2ccccc2)cc1	
